Most compounds without a hit are left out; they make up all but 0.77% or so of the library.
mIAP block: inhibitors of mouse IAP, primary screen, biochemical, luminescence, uHTS | intestinal alkaline phosphatase [Mus musculus] | hit rate 0.2% among 330,000 | purified mouse IAP, CDP-Star luminescence, 30 min | inhibition, % at 10 µM | AID 2806, 2010;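 active = inhibition of at least 40% at 10 µM in the primary screen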;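 note: plate controls were DMSO with enzyme for no effect and no enzyme wells for full effect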
hIAP inh: human IAP inhibitors, primary screen, biochemical, luminescence, uHTS; hit rate 0.12% among 330,000; purified IAP, CDP-Star luminescence, 30 min; AID 2544, 2010; Intestinal-type alkaline phosphatase (Homo sapiens), P09923; inhibition, % at 10 µM;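 active = inhibition reaching a set limit with compound at 10 µM in the primary screen, cut at about 35% in these data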;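 note: plate controls were DMSO wells with enzyme for no effect and no-enzyme buffer wells for full effect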
Target sequence (P09923 whole entry, looked up): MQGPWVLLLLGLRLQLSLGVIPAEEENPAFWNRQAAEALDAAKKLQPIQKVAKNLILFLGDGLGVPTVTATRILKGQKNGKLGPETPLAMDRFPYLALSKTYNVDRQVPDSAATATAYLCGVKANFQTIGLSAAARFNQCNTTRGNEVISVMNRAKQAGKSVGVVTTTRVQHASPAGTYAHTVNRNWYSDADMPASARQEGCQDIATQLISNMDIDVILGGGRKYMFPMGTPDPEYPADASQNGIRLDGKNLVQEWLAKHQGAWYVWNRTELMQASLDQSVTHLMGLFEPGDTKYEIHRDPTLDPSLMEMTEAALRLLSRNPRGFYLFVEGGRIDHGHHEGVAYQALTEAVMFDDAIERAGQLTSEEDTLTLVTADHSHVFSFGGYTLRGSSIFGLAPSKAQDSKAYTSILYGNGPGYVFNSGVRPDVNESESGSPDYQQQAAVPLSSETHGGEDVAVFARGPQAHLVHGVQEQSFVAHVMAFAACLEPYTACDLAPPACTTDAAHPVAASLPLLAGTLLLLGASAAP
bIAP inhibitor: bovine intestinal alkaline phosphatase inhibitors, primary screen, selectivity assay for TNAP inhibitor project, biochemical, bovine IAP, CDP-star luminescence | alkaline phosphatase, intestinal [Bos taurus] | inhibition, % at 20 µM | purified bovine IAP, 30 min | 190,000 tested, under 10 active;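 active = over 50% inhibition of intestinal alkaline phosphatase at 20 µM in the single-dose screen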
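test system = bovine IAP enzyme | medium = DEA buffer 100 mM, pH 9.8, with MgCl2 1.0 mM, ZnCl2 0.02 mM | detection = luminescence | dosing = single compound dose of 20 µM, 2% DMSO final | incubation = 30 min reaction at room temperature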
hIAP act: human IAP activators, primary screen, biochemical, luminescence, uHTS; purified human IAP, CDP-Star luminescence, 30 min; active compounds read high; 1 = vehicle-only enzyme, 0 = enzyme-free background; AID 2524, 2010; Intestinal-type alkaline phosphatase (Homo sapiens), P09923; hit rate 0.16% among 330,000; activation factor at 10 µM;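 active = activation factor of the enzyme at least 2-fold when tested at 20 µM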
mIAP activ: activators of mouse IAP, primary screen, biochemical, luminescence, uHTS; intestinal alkaline phosphatase [Mus musculus]; muIAP, CDP-Star luminescence, 30 min; active compounds read high; 1 = vehicle-only enzyme signal, 0 = enzyme-free wells; activation factor at 10 µM; hit rate 0.24% among 330,000;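 active = activation factor of at least 2 at 20 µM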
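Assay system: mouse IAP enzyme / Compound: DMSO-dissolved test compounds / Timing: 30 min, room temperature / Measured by: luminescence from enzymatic CDP-Star hydrolysis / Control set: DMSO-only wells, enzyme-free buffer wells as negative control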
bIAP act: bovine intestinal alkaline phosphatase activators, primary screen, biochemical, bovine IAP, CDP-star luminescence; alkaline phosphatase, intestinal [Bos taurus]; purified bovine IAP, 30 min; active compounds read high; fold of DMSO-control signal, blank-subtracted; activation factor at 20 µM; hit rate 0.17% among 200,000; AID 1016, 2008;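 active = activation factor of 2 or more at 20 µM, a signal rise over negative controls twice the positive control's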
mIAP inh confirm: inhibitors of mouse IAP, confirmation, biochemical, luminescence, single concentration | shares compounds with mIAP block | purified mouse IAP, CDP-Star luminescence, 30 min | inhibition, % at 10 µM | hit rate 4.7% among 11,000 | AID 434971, 2010;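 active = inhibition of at least 40% at 10 µM in either of the two replicates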;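 note: plate controls were DMSO wells with enzyme for no effect and buffer wells lacking enzyme for full effect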
Starred values were filed as active, the others as inactive; i = inactive; . = not tested or not shown.

SMILES | mIAP block | hIAP inh | bIAP inhibitor | hIAP act | mIAP activ | bIAP act | mIAP inh confirm
Oc1ccc(-c2csc(Nc3cccc4ccccc34)n2)cc1O | 63* | 32 | . | 0.68 | 0.37 | . | 80*
O=c1oc2cc([N+](=O)[O-])ccc2nc1/C=C(O)/C=C/c1ccccc1 | 69* | 0 | . | 1 | 0.31 | . | 76*
COC(=O)N/N=C/c1ccc([N+](=O)[O-])o1 | 24 | 10 | 20 | 0.9 | 0.76 | 0.8 | .
Cc1cc(C)cc(NC(=O)Nc2cc(S(=O)(=O)N(C)C)ccc2C)c1 | -388 | -2 | . | 1 | 4.9* | . | -243
CC1=NN(c2ccccc2)C(=O)/C1=C/N(C)C | -6 | 7 | . | 0.93 | 1.1 | . | .
Cc1ccc(NC(=O)CCNS(=O)(=O)c2ccc3[nH]c(=O)oc3c2)c(Cl)c1 | 59* | 13 | . | 0.87 | 0.41 | . | 62*
O=C1CSC(=S)N1N1C(=O)c2cccc([N+](=O)[O-])c2C1=O | 57* | -10 | 49 | 1.1 | 0.43 | 0.5 | 68*
Oc1cc(O)c2c(c1)O[C@H](c1ccc(O)c(O)c1)[C@H](O)C2 | 82* | 19 | . | 0.81 | 0.18 | . | 62*
CC[n+]1ccccc1/C=C1\Sc2ccc(C)cc2N1C | 9 | -9 | . | 1.1 | 0.91 | . | .
O=c1c(O)cccc2cc(O)c(O)c(O)c12 | 61* | -14 | . | 1.1 | 0.39 | . | 74*
Cc1ccc(C(=O)NCC(=O)OCC(=O)c2c(N)n(C)c(=O)n(C)c2=O)s1 | 6 | 1 | 12 | 0.99 | 0.94 | 0.9 | .
C=CCn1c(CNS(=O)(=O)c2ccc(F)cc2)n[nH]c1=S | -6 | 9 | . | 0.91 | 1.1 | . | .
CC(C)OCCCNc1ccc(N2C(=O)CCCC2=O)cc1[N+](=O)[O-] | 9 | 18 | . | 0.82 | 0.91 | . | .
O=C(CSc1ccccn1)Nc1ccccc1F | -11 | -8 | 14 | 1.1 | 1.1 | 0.9 | .
COCCNCC(=O)Nc1nc(C)cs1 | . | . | -40 | . | . | 1.4 | .
COc1cccc(C(CC(=O)Nc2cccc3ccccc23)NC(=O)c2ccccc2)c1 (configuration not stated) | -108 | -4 | -44 | 1 | 2.1* | 1.4 | -119
COc1ccc(CCNC(=O)[C@H](CC(C)C)NC(=O)N2CCn3c2nc2ccccc23)cc1OC | -8 | 23 | . | 0.77 | 1.1 | . | .
CS(=O)(=O)c1ccc(Cl)c(NC(=O)Cc2c(Cl)cccc2Cl)c1 | 0 | -10 | 12 | 1.1 | 1 | 0.9 | .
O=c1[nH]c2ccc(S(=O)(=O)N3CCN(c4ccc(F)cc4)CC3)cc2o1 | 19 | 0 | . | 1 | 0.81 | . | .
Cc1ccc(/C=c2\sc3nc(-c4ccco4)nn3c2=O)o1 | 60* | -3 | -5 | 1 | 0.4 | 1.1 | 81*
Cc1nn(Cc2ccc(Cl)cc2Cl)c(C)c1NC(=O)c1sc2ccccc2c1Cl | 4 | 1 | 13 | 0.99 | 0.96 | 0.9 | .
CC1=C(C(=O)Nc2ccccc2)C(c2ccc(C)o2)n2c(s/c(=C\c3ccco3)c2=O)=N1 (configuration not stated) | 44* | -18 | 20 | 1.2 | 0.56 | 0.8 | 65*
Cc1cc(C)cc(NC(=O)Nc2ccc(-n3ccc(C(F)(F)F)n3)cc2)c1 | -288 | -16 | . | 1.2 | 3.9* | . | -136
CCOC(=O)CSC1=Nc2ccccc2C2=NC(CC(=O)NCc3ccc4c(c3)OCO4)C(=O)N12 (configuration not stated) | 44* | 20 | -2 | 0.8 | 0.56 | 1 | 59*
CN=C1CC(C)(C)CC(=O)/C1=C(/O)CCC(=O)NC | 2 | -4 | -3 | 1 | 0.98 | 1 | .
SMILES | mIAP block | hIAP inh | bIAP inhibitor | hIAP act | mIAP activ | bIAP act | mIAP inh confirm
Nc1ncc2c(n1)-c1ccoc1CC2 | 41* | 10 | . | 0.9 | 0.59 | . | 56*
C=CCn1c(SCC(=O)c2ccc(O)c(O)c2)nnc1-c1cccc(OC)c1 | 41* | 9 | . | 0.91 | 0.59 | . | 46*
CCN=C1SC(C(=O)Nc2cccc(C)c2)CC(=O)N1CC (configuration not stated) | 0 | -6 | 9 | 1.1 | 1 | 0.9 | .
C#CCOCCOCCOCCNc1nc(N2CCN(C(=O)CCCCCCCCCCNC(=O)[C@H](CCCCN)n3cc(C)nn3)CC2)nc(N2CCN(C(=O)CCCCCCCCCCNC(=O)[C@@H]([C@H](C)CC)n3cc(CCCCCN)nn3)CC2)n1 | -196 | -8 | . | 1.1 | 3* | . | -263
Cc1cc(C)cc(C(=O)N(NC(=O)Nc2ccc(Cl)cc2)C(C)(C)C)c1 | -335 | -30 | -3 | 1.3 | 4.3* | 1 | -322
CC(C)(Oc1ccc(-c2ccco2)cc1)C(=O)O | 8 | 2 | 1 | 0.98 | 0.92 | 1 | .
CC(=O)NN1C(=O)/C(=C/c2ccc(Br)o2)SC1=S | 67* | -3 | 17 | 1 | 0.33 | 0.8 | 75*
Cc1cc(O)c(C=O)c2c1C(=O)Oc1c(CO)c(O)c3c(c1O2)C(O)OC3=O (configuration not stated) | 87* | 14 | 15 | 0.86 | 0.13 | 0.9 | 62*
Cc1cc(F)ccc1S(=O)(=O)Nc1ccccc1C(=O)Nc1ncn[nH]1 | 7 | -9 | -61 | 1.1 | 0.93 | 1.6 | .
O=C(c1ccc(Cl)cc1)N(Cc1cccs1)C1CCS(=O)(=O)C1 (configuration not stated) | -1 | -2 | 1 | 1 | 1 | 1 | .
S=c1[nH]nc(-c2n[nH]c3c2CCC3)n1/N=C/C=C/c1ccco1 | 50* | 9 | . | 0.91 | 0.5 | . | 42*
Cc1ccc(OCC(=O)NNC(=O)c2cc(C)[nH]n2)cc1 | 15 | 10 | -2 | 0.9 | 0.85 | 1 | .
O=C(Nc1cccc(Cl)c1)Nc1nc(-c2ccccc2)cs1 | -184 | -13 | . | 1.1 | 2.8* | 0.4 | -116
O=C(NN1C(=O)/C(=C/c2cccc(O)c2)SC1=S)c1ccccc1O | 38 | -63 | . | 1.6 | 0.62 | . | .
Cc1ccc(OCC(=O)N/N=C\c2cn(C)c3ccccc23)c([N+](=O)[O-])c1 | 5 | 0 | 1 | 1 | 0.95 | 1 | .
